# Laboratory results taken from ChEMBL document CHEMBL1157665, “Novel 4-thiazolidinone derivatives as potential antifungal and antibacterial drugs” (2010).
# What was measured:
# [1] = system: Talaromyces funiculosus; assay: Antifungal activity against Penicillium funiculosum ATCC 36839 after 72 hrs by serial sub-cultivation method; type: functional; details: ATCC 36839, 72 h
# Procedure, shortened: (§1)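 MFC was found by serial sub-cultivation of 2 µl into plates holding 100 µl broth per well, then incubation 72 h at 28 °C. MFC is the lowest concentration with no visible growth, taken as 99.5% killing of the original inoculum. Spore inocula came from malt agar cultures washed with 0.85% saline and 0.1% Tween 80.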
# [2] = system: Micrococcus flavus; assay: Antibacterial activity against Micrococcus flavus ATCC 10240 after 24 hrs; type: functional; details: ATCC 10240, 24 h
# Procedure, shortened: (§2)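 Broth microdilution MIC in 96-well plates. Compounds in LB broth with bacterial inoculum of 1.0 × 10^4 cfu per well, from suspensions adjusted with sterile saline to 1.0 × 10⁵ CFU/ml. Incubated 24 h at […] as printed. MIC taken as the lowest concentration with no visible growth under the binocular microscope. OD at 655 nm also read against blank. Streptomycin and ampicillin as positive controls. Duplicate, repeated three times.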
# [3] = system: Proteus mirabilis; assay: Antibacterial activity against Proteus mirabilis after 24 hrs; type: functional; procedure, shortened: as §2
# [4] = system: Talaromyces funiculosus; assay: Antifungal activity against Penicillium funiculosum ATCC 36839 after 72 hrs by serial dilution method; type: functional; details: ATCC 36839, 72 h
# Procedure, shortened: (§3)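 Fungi were kept on malt agar at 4 °C and sub-cultured monthly. Spores were washed off the agar with sterile 0.85% saline containing 0.1% Tween 80 (v/v). Modified microdilution in 96-well plates. MIC is the lowest concentration with no visible growth under the binocular microscope. Inoculum checked on malt agar for contamination and validity.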
# [5] = system: Staphylococcus aureus; assay: Antibacterial activity against Staphylococcus aureus ATCC 6538 after 72 hrs by serial sub-cultivation method; type: functional; details: ATCC 6538, 72 h
# Procedure, shortened: (§4)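 MBC was found by serial sub-cultivation of 2 µl from the MIC wells into plates holding 100 µl broth per well, then incubation for 72 h. MBC is the lowest concentration with no visible growth, i.e. 99.5% killing of the original inoculum. Bacterial inoculum was 1.0 × 10^4 cfu per well in LB broth. Duplicate, repeated three times.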
# [6] = system: Pseudomonas aeruginosa; assay: Antibacterial activity against Pseudomonas aeruginosa ATCC 27853 after 72 hrs by serial sub-cultivation method; type: functional; details: ATCC 27853, 72 h; procedure, shortened: as §4
# [7] = system: Aspergillus flavus; assay: Antifungal activity against Aspergillus flavus ATCC 9643 after 72 hrs by serial dilution method; type: functional; details: ATCC 9643, 72 h; procedure, shortened: as §3
# [8] = system: Proteus mirabilis; assay: Antibacterial activity against Proteus mirabilis after 72 hrs by serial sub-cultivation method; type: functional; procedure, shortened: as §4
# [9] = system: Listeria monocytogenes; assay: Antibacterial activity against Listeria monocytogenes NCTC 7973 after 24 hrs; type: functional; details: NCTC 7973, 24 h; procedure, shortened: as §2
# [10] = system: Escherichia coli; assay: Antibacterial activity against Escherichia coli ATCC 35210 after 72 hrs by serial sub-cultivation method; type: functional; details: ATCC 35210, 72 h; procedure, shortened: as §4
# [11] = system: Listeria monocytogenes; assay: Antibacterial activity against Listeria monocytogenes NCTC 7973 after 72 hrs by serial sub-cultivation method; type: functional; details: NCTC 7973, 72 h; procedure, shortened: as §4
# [12] = system: Aspergillus fumigatus; assay: Antifungal activity against Aspergillus fumigatus plant isolate after 72 hrs by serial dilution method
# [13] = system: Micrococcus flavus; assay: Antibacterial activity against Micrococcus flavus ATCC 10240 after 72 hrs by serial sub-cultivation method; type: functional; details: ATCC 10240, 72 h; procedure, shortened: as §4
# [14] = system: Aspergillus versicolor; assay: Antifungal activity against Aspergillus versicolor ATCC 11730 after 72 hrs by serial dilution method; type: functional; details: ATCC 11730, 72 h; procedure, shortened: as §3
# [15] = system: Penicillium ochrochloron; assay: Antifungal activity against Penicillium ochrochloron ATCC 9112 after 72 hrs by serial dilution method; type: functional; details: ATCC 9112, 72 h; procedure, shortened: as §3
# [16] = system: Aspergillus fumigatus; assay: Antifungal activity against Aspergillus fumigatus plant isolate after 72 hrs by serial sub-cultivation method
# [17] = system: Trichoderma viride; assay: Antifungal activity against Trichoderma viride IAM 5061 after 72 hrs by serial dilution method; type: functional; details: IAM 5061, 72 h; procedure, shortened: as §3
# [18] = system: Trichoderma viride; assay: Antifungal activity against Trichoderma viride IAM 5061 after 72 hrs by serial sub-cultivation method; type: functional; details: IAM 5061, 72 h; procedure, shortened: as §1
# [19] = system: Bacillus cereus; assay: Antibacterial activity against Bacillus cereus clinical isolate after 72 hrs by serial sub-cultivation method; type: functional; procedure, shortened: as §4
# [20] = system: Fulvia fulva; assay: Antifungal activity against Fulvia fulva TK 5318 after 72 hrs by serial sub-cultivation method; type: functional; details: TK 5318, 72 h; procedure, shortened: as §1
# [21] = system: Pseudomonas aeruginosa; assay: Antibacterial activity against Pseudomonas aeruginosa ATCC 27853 after 24 hrs; type: functional; details: ATCC 27853, 24 h; procedure, shortened: as §2
# [22] = system: Penicillium ochrochloron; assay: Antifungal activity against Penicillium ochrochloron ATCC 9112 after 72 hrs by serial sub-cultivation method; type: functional; details: ATCC 9112, 72 h; procedure, shortened: as §1
# [23] = system: Fulvia fulva; assay: Antifungal activity against Fulvia fulva TK 5318 after 72 hrs by serial dilution method; type: functional; details: TK 5318, 72 h; procedure, shortened: as §3
# [24] = system: Salmonella typhimurium; assay: Antibacterial activity against Salmonella Typhimurium ATCC 13311 after 24 hrs; type: functional, Salmonella enterica subsp. enterica serovar Typhimurium; details: Salmonella enterica, ATCC 13311, 24 h; procedure, shortened: as §2
# [25] = system: Aspergillus versicolor; assay: Antifungal activity against Aspergillus versicolor ATCC 11730 after 72 hrs by serial sub-cultivation method; type: functional; details: ATCC 11730, 72 h; procedure, shortened: as §1
# [26] = system: Staphylococcus aureus; assay: Antibacterial activity against Staphylococcus aureus ATCC 6538 after 24 hrs; type: functional; details: ATCC 6538, 24 h; procedure, shortened: as §2
# [27] = system: Aspergillus niger; assay: Antifungal activity against Aspergillus niger ATCC 6275 after 72 hrs by serial sub-cultivation method; type: functional; details: ATCC 6275, 72 h; procedure, shortened: as §1
# [28] = system: Bacillus cereus; assay: Antibacterial activity against Bacillus cereus clinical isolate after 24 hrs; type: functional; procedure, shortened: as §2
# [29] = system: Aspergillus flavus; assay: Antifungal activity against Aspergillus flavus ATCC 9643 after 72 hrs by serial sub-cultivation method; type: functional; details: ATCC 9643, 72 h; procedure, shortened: as §1
# [30] = system: Salmonella typhimurium; assay: Antibacterial activity against Salmonella Typhimurium ATCC 13311 after 72 hrs by serial sub-cultivation method; type: functional, Salmonella enterica subsp. enterica serovar Typhimurium; details: Salmonella enterica, ATCC 13311, 72 h; procedure, shortened: as §4
# [31] = system: Escherichia coli; assay: Antibacterial activity against Escherichia coli ATCC 35210 after 24 hrs; type: functional; details: ATCC 35210, 24 h; procedure, shortened: as §2
# [32] = system: Aspergillus niger; assay: Antifungal activity against Aspergillus niger ATCC 6275 after 72 hrs by serial dilution method; type: functional; details: ATCC 6275, 72 h; procedure, shortened: as §3
MIC [2],MIC [3],MIC [4],MIC [7],MIC [9],MIC [14],MIC [15],MIC [17],SMILES,MFC [1],MBC [5],MBC [6],MBC [8],MBC [10],MBC [11],MIC [12],MBC [13],MFC [16],MFC [18],MBC [19],MFC [20],further results
22.9 µM,45.8 µM,17.2 µM,11.5 µM,22.9 µM,17.2 µM,17.2 µM,11.5 µM,O=C1N/C(=N/c2nc(C34CC5CC(CC(C5)C3)C4)cs2)S/C1=C\c1ccc(O)cc1,22.9 µM,45.8 µM,45.8 µM,68.7 µM,45.8 µM,45.8 µM,11.5 µM,45.8 µM,22.9 µM,22.9 µM,22.9 µM,22.9 µM,MIC [21]: 22.9 µM; MFC [22]: 22.9 µM; MIC [23]: 11.5 µM; MIC [24]: 11.5 µM; MFC [25]: 22.9 µM; MIC [26]: 17.2 µM; MFC [27]: 22.9 µM; MIC [28]: 17.2 µM; MFC [29]: 22.9 µM; MBC [30]: 17.2 µM; MIC [31]: 22.9 µM; MIC [32]: 11.5 µM
10.5 µM,41.8 µM,10.5 µM,10.5 µM,20.9 µM,15.7 µM,5.2 µM,10.5 µM,COc1cc(/C=C2\S/C(=N\c3nc(C45CC6CC(CC(C6)C4)C5)cs3)NC2=O)cc(OC)c1O,20.9 µM,15.7 µM,41.8 µM,62.7 µM,41.8 µM,41.8 µM,15.7 µM,20.9 µM,20.9 µM,20.9 µM,20.9 µM,20.9 µM,MIC [21]: 15.7 µM; MFC [22]: 10.5 µM; MIC [23]: 5.2 µM; MIC [24]: 10.5 µM; MFC [25]: 20.9 µM; MIC [26]: 10.5 µM; MFC [27]: 20.9 µM; MIC [28]: 20.9 µM; MFC [29]: 20.9 µM; MBC [30]: 15.7 µM; MIC [31]: 20.9 µM; MIC [32]: 10.5 µM
